The record followed here is ChEMBL document CHEMBL2163203, “Conformationally-locked N-glycosides with selective β-glucosidase inhibitory activity: identification of a new non-iminosugar-type pharmacological chaperone for Gaucher disease” (J Med Chem, 2012).

Molecules are shown by their SMILES. Calls of active or inactive are those of the source. The calls are words filed in the database; no cut-off is given here.

The test system of one assay is Helix pomatia. In words: Inhibition of Helix pomatia beta-mannosidase at 2 mM after 10 to 30 mins by spectrophotometric analysis. In short, it runs like this: (§1)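 Enzyme added to substrate with or without inhibitor in phosphate buffer (phosphate–citrate for α-/β-mannosidase and amyloglucosidase) at each enzyme's optimal pH; 10–30 min at 37 °C (55 °C amyloglucosidase), aiming at 10–20% conversion. Stopped with 1 M Na₂CO₃, A405; trehalase stopped by heating, GLC-Trinder added, A492. Ki from Lineweaver–Burk and double-reciprocal analysis, substrate near Km.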

Assay [1] can be described thus: Competitive inhibition of bovine beta-glucosidase isolated from liver after 10 to 30 mins by Lineweaver-Burk plot analysis. Further details: species or system Bos taurus. In short, it runs like this:
as §1

The target in assay [2] is T1, Uncharacterized protein (Sus scrofa) (UniProt I3LIR5).
T1 sequence (whole entry): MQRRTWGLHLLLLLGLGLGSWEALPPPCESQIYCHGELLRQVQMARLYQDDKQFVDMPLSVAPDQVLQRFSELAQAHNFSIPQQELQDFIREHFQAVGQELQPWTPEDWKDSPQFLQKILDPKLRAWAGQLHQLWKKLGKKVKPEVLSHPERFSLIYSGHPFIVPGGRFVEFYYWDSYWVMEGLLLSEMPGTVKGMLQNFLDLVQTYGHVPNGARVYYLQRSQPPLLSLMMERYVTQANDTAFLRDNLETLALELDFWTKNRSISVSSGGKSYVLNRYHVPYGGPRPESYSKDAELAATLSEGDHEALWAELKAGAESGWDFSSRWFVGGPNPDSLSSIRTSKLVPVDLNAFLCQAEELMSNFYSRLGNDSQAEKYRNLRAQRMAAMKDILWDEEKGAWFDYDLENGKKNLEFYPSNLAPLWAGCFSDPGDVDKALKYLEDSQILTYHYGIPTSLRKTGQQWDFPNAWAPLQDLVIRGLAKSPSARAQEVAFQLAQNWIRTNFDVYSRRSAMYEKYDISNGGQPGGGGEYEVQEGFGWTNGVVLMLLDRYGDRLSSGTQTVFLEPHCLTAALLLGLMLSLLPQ
In words: Inhibition of pig trehalase isolated from kidney using alpha,alpha'-trehalose as substrate at 2 mM after 10 to 30 mins by spectrophotometric analysis. An outline of the steps:
as §1

Another assay deals with Aspergillus niger. Description: Inhibition of Aspergillus niger amyloglucosidase at 2 mM after 10 to 30 mins by spectrophotometric analysis. In short, it runs like this: as §1
Assay [3] concerns Saccharomyces cerevisiae. In words: Inhibition of yeast isomaltase at 2 mM after 10 to 30 mins by spectrophotometric analysis. An outline of the steps: as §1
Another assay relates to Penicillium decumbens. In words: Inhibition of Penicillium decumbens naringinase at 2 mM after 10 to 30 mins by spectrophotometric analysis. In short, it runs like this: as §1
The target of assay [4] is Alpha-galactosidase (Coffea arabica) (UniProt Q42656). In words: Inhibition of green coffee alpha galactosidase at 2 mM after 10 to 30 mins by spectrophotometric analysis. In short, it runs like this: as §1
Chain of Alpha-galactosidase (Coffea arabica) (Q42656 16-378 limits assumed): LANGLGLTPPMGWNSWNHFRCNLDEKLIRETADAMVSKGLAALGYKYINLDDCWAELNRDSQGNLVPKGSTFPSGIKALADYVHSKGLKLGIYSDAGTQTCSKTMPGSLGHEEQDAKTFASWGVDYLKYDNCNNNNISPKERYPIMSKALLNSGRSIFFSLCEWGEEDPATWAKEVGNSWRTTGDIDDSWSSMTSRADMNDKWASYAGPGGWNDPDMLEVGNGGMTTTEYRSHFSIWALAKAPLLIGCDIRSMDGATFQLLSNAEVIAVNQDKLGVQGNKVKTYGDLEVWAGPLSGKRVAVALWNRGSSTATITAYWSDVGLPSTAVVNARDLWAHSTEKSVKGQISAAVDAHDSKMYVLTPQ
In assay [5] the test system is Saccharomyces cerevisiae. In words: Inhibition of yeast alpha-glucosidase using at 2 mM after 10 to 30 mins by spectrophotometric analysis. An outline of the steps:
as §1

For a further assay, the system named is Prunus dulcis. Description: Inhibition of almond beta-glucosidase at 2 mM after 10 to 30 mins by spectrophotometric analysis. In short, it runs like this:
as §1

Assay [6] deals with T2, Lysosomal acid glucosylceramidase (Homo sapiens) (UniProt P04062).
T2 sequence (whole entry): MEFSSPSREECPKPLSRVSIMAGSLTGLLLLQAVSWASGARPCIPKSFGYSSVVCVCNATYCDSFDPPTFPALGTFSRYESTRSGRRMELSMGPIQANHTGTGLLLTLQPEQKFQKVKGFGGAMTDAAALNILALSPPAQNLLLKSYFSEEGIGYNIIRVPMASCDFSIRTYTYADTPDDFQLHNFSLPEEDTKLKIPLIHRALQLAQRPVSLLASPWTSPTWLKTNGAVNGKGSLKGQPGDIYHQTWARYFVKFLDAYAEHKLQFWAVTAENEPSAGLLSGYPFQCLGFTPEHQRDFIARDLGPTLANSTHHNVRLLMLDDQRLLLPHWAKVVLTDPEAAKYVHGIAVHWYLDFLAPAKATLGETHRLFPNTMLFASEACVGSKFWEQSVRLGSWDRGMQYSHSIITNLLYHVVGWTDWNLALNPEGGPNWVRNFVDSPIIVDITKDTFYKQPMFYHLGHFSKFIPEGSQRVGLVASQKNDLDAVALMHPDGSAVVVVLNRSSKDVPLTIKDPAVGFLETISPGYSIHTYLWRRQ
Description: Inhibition of human beta-glucocerebrosidase at 100 uM relative to control. The conditions noted are these: values are per cent of control.

The next assay concerns Canavalia ensiformis. Description: Inhibition of jack bean alpha-mannosidase at 2 mM after 10 to 30 mins by spectrophotometric analysis. In short, it runs like this:
as §1

In assay [7] the target is Beta-galactosidase (Escherichia coli) (UniProt Q8VNN2). In words: Inhibition of Escherichia coli beta galactosidase at 2 mM after 10 to 30 mins by spectrophotometric analysis. An outline of the steps: as §1
Chain of Beta-galactosidase (Escherichia coli) (Q8VNN2 whole entry, looked up): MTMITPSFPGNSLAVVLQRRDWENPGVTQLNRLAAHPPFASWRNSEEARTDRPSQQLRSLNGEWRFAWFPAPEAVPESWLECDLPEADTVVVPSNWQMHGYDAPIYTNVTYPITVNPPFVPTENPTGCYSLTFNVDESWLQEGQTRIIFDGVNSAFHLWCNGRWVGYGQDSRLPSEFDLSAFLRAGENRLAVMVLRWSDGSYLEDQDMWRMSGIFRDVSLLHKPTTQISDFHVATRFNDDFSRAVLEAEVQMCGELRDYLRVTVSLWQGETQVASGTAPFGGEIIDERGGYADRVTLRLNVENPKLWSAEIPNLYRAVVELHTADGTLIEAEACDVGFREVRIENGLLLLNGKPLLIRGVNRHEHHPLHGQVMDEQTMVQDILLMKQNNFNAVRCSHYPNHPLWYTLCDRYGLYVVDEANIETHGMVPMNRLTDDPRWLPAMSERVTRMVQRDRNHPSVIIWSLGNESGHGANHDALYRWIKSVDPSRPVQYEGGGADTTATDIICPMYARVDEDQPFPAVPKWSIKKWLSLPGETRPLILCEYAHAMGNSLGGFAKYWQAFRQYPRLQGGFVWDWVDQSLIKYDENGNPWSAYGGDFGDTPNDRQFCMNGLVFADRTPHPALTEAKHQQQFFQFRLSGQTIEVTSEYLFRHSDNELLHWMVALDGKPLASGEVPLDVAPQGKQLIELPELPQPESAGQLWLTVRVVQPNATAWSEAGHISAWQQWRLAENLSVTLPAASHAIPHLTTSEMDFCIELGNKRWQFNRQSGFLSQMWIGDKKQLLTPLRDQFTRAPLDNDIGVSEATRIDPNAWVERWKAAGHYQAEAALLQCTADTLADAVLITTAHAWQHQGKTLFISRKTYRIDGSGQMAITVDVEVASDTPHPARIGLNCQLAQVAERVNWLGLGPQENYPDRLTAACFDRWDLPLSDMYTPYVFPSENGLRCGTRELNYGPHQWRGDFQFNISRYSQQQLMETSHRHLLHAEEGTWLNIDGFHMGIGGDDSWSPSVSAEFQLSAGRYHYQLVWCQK

On to `CCCCCCCCSC1=N[C@H]2O[C@H](CO)[C@@H](O)[C@H](O)[C@H]2O1`, for which the inhibition entry (with Helix pomatia; in assay [2]; in the assay with Aspergillus niger; in the assay with Saccharomyces cerevisiae [3]; in the assay with Penicillium decumbens; in [4]) was “inactive” throughout. For the same molecule, the inhibition result (in the assay on Saccharomyces cerevisiae [5]; in the assay on Prunus dulcis; in the assay with Canavalia ensiformis; in assay [7]) was “inactive” throughout. Also, in assay [1], the affinity corresponds to a Ki of 280 µM. Also, the residual activity in assay [6] amounted to 91%.

In the case of `CCCCCCCCCCCCCCCCSC1=N[C@H]2O[C@H](CO)[C@@H](O)[C@H](O)[C@H]2O1`, the inhibition result (with Helix pomatia; in assay [2]; in the assay with Aspergillus niger; in the assay with Saccharomyces cerevisiae [3]; with Penicillium decumbens; in assay [4]) was “inactive” throughout. For the same molecule, the inhibition entry (with Saccharomyces cerevisiae [5]; in the assay with Prunus dulcis; in the assay with Canavalia ensiformis; in assay [7]) was “inactive” each time. Further, the affinity in assay [1], expressed as Ki, was 52 µM. Moreover, in [6], the residual activity came to 86%.

For `O=C(NCCCCCCSC1=N[C@H]2O[C@H](CO)[C@@H](O)[C@H](O)[C@H]2O1)C12CC3CC(CC(C3)C1)C2`, the inhibition entry (in the assay on Helix pomatia; in assay [2]; in the assay on Aspergillus niger; with Saccharomyces cerevisiae [3]; with Penicillium decumbens; in assay [4]) was “inactive” in each case. In addition, the inhibition entry (in the assay with Saccharomyces cerevisiae [5]; in the assay with Prunus dulcis; with Canavalia ensiformis; in assay [7]) was “inactive” each time. This molecule also came in with a Ki in [1] of 230 µM. In assay [6], the residual activity was found to be 91%.

Take `CCCCSC1=N[C@H]2O[C@H](CO)[C@@H](O)[C@H](O)[C@H]2O1`: the inhibition entry (with Helix pomatia; in assay [2]; in the assay on Aspergillus niger; in the assay on Saccharomyces cerevisiae [3]; in the assay on Penicillium decumbens; in [4]) was “inactive” in each case. Besides, the inhibition entry (in the assay on Saccharomyces cerevisiae [5]; in the assay with Prunus dulcis; in the assay with Canavalia ensiformis; in assay [7]) was “inactive” throughout. Also, the affinity in [1], expressed as Ki, was 580 µM. For the same molecule, the residual activity in [6] was found to be 92%.

For `CCCCCCCSC1=N[C@H]2O[C@H](CO)[C@@H](O)[C@H](O)[C@H]2O1`, the inhibition entry (with Helix pomatia; in assay [2]; in the assay with Aspergillus niger; in the assay with Saccharomyces cerevisiae [3]; in the assay on Penicillium decumbens; in assay [4]) was “inactive” each time. The inhibition result (in the assay on Saccharomyces cerevisiae [5]; in the assay with Prunus dulcis; in the assay with Canavalia ensiformis; in [7]) was “inactive” in each case. The molecule further registered a Ki in [1] of 310 µM. This molecule also registered a residual activity in [6] of 91%.

Take `OC[C@H]1O[C@@H]2N=C(SCc3ccccc3)O[C@@H]2[C@@H](O)[C@@H]1O`: the inhibition entry (with Helix pomatia; in [2]; in the assay on Aspergillus niger; in the assay on Saccharomyces cerevisiae [3]; in the assay on Penicillium decumbens; in assay [4]) was “inactive” throughout. Besides, the inhibition entry (with Saccharomyces cerevisiae [5]; in the assay with Prunus dulcis; in the assay with Canavalia ensiformis; in assay [7]) was “inactive” throughout. This molecule registered a Ki in assay [1] of 210 µM. The molecule also gave a residual activity in assay [6] of 88%.

As for `C=CCSC1=N[C@H]2O[C@H](CO)[C@@H](O)[C@H](O)[C@H]2O1`, the inhibition result (with Helix pomatia; in [2]; in the assay with Aspergillus niger; in the assay with Saccharomyces cerevisiae [3]; with Penicillium decumbens; in [4]) was “inactive” each time. Also, the inhibition result (in the assay with Saccharomyces cerevisiae [5]; in the assay with Prunus dulcis; with Canavalia ensiformis; in [7]) was “inactive” throughout. This molecule also returned a Ki in assay [1] of 220 µM. The molecule further came in with a residual activity in [6] of 97%.

`CCCCCCCCCCCCSC1=N[C@H]2O[C@H](CO)[C@@H](O)[C@H](O)[C@H]2O1`: the inhibition result (in the assay on Helix pomatia; in [2]; in the assay with Aspergillus niger; in the assay on Saccharomyces cerevisiae [3]; in the assay with Penicillium decumbens; in assay [4]) was “inactive” throughout. In addition, the inhibition entry (in the assay on Saccharomyces cerevisiae [5]; in the assay with Prunus dulcis; with Canavalia ensiformis; in [7]) was “inactive” each time. The same molecule returned a Ki in assay [1] of 73 µM. Further, the residual activity in assay [6] was found to be 87%.
